Results as given in ChEMBL document CHEMBL1145518, “Potent immune-modulating and anticancer effects of NKT cell stimulatory glycolipids” (2007).
Activity calls are given as the source filed them. The rule behind the calls is not given here.

What was measured:
dendritic [1] = assay: Activation of TCR in human immature dendritic cells assessed as increase in CREB phosphorylation; format: cell-based
How it was run: (§1)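 Human HeLa, HeLa-CD1d or autologous immature DCs were loaded with glycolipid at 10 μg/ml, or DMSO, for 2 h. Then 3 × 10^5 naïve CD161+/CD3+ NKT cells were added; these were bead-isolated and kept in 100 units/ml IL-2. After 5–10 min the cells were washed and lysed at 4°C. Phospho-CD3ε, ERK1/2 (Thr-185/Tyr-187) and CREB (Ser-133) were read by Luminex bead assay as median fluorescence normalized to total protein, expressed as fold over 1% DMSO.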

Mus musculus [2] = assay: Induction of GM-CSF secretion in BALB/c mouse serum at 2 ug, iv after 2 hrs relative to control; format: functional
How it was run: (§2)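 BALB/c mice received an i.v. injection of 100 μl of glycolipid diluted to 20 μg/ml in saline from DMSO stock, with 1% DMSO as vehicle. Serum cytokines/chemokines were measured at 2 and 18 h after injection.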

Mus musculus [3] = assay: Induction of IFN-gamma secretion in BALB/c mouse serum at 2 ug, iv after 18 hrs relative to control; format: functional; how it was run: as §2
[4] = Induction of IL6 secretion in human CD161+ CD3+ NKT cells at 10 ug/ml after 18 hrs relative to basal level; format: functional
How it was run: (§3)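 Human Vα24i NKT cell lines were expanded for 10 days on irradiated (3,000 rad) autologous immature DCs with 10 units/ml IL-2. The cells (1 × 10^5) were cocultured with 5 × 10^4 irradiated immature CD14+ DCs plus glycolipid at 10 μg/ml. Supernatants were collected at 18 h and read on a 22-plex Luminex bead panel. Triplicates, mean ± SD.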

[5] = Induction of IL13 secretion in human CD161+ CD3+ NKT cells at 10 ug/ml after 18 hrs relative to basal level; format: functional; how it was run: as §3
[6] = Induction of IL3 secretion in human CD161+ CD3+ NKT cells at 10 ug/ml after 18 hrs relative to basal level; format: functional; how it was run: as §3
4T1 = assay: Antitumor activity in mouse 4T1 cells xenografted BALB/c mouse assessed as suppression of tumor growth at 2 ug, iv; format: functional, cell-based
How it was run: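 BALB/c mice (n = 6) were inoculated s.c. with 4T1 breast cancer cells. From day 3 they were treated i.v. with glycolipid or vehicle twice weekly for 4 weeks. Tumor volume was recorded every 3 days for 1 month, and survival was monitored up to 54 days.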

[7] = Induction of IL15 secretion in human CD161+ CD3+ NKT cells at 10 ug/ml after 18 hrs relative to basal level; format: functional; how it was run: as §3
[8] = Induction of IL2 secretion in human CD161+ CD3+ NKT cells at 10 ug/ml after 18 hrs relative to basal level; format: functional; how it was run: as §3
[9] = Induction of GM-CSF secretion in human CD161+ CD3+ NKT cells at 10 ug/ml after 18 hrs relative to basal level; format: functional; how it was run: as §3
Mus musculus [10] = assay: Induction of IL4 secretion in BALB/c mouse serum at 2 ug, iv after 2 hrs relative to control; format: functional; how it was run: as §2
[11] = Induction of IL10 secretion in human CD161+ CD3+ NKT cells at 10 ug/ml after 18 hrs relative to basal level; format: functional; how it was run: as §3
Mus musculus [12] = assay: Induction of IL1-beta secretion in BALB/c mouse serum at 2 ug, iv after 18 hrs relative to control; format: functional; how it was run: as §2
HeLa [13] = assay: Activation of TCR in human HeLa cells overexpressing CD1d assessed as increase in ERK1/2 phosphorylation; format: cell-based; how it was run: as §1
[14] = Induction of IL12p70 secretion in human CD161+ CD3+ NKT cells at 10 ug/ml after 18 hrs relative to basal level; format: functional; how it was run: as §3
Mus musculus [15] = assay: Induction of IL3 secretion in BALB/c mouse serum at 2 ug, iv after 2 hrs relative to control; format: functional; how it was run: as §2
[16] = Induction of MIPalpha secretion in human CD161+ CD3+ NKT cells at 10 ug/ml after 18 hrs relative to basal level; format: functional; how it was run: as §3
[17] = Induction of IFN-gamma secretion in human CD161+ CD3+ NKT cells at 10 ug/ml after 18 hrs relative to basal level; format: functional; how it was run: as §3
Mus musculus [18] = assay: Induction of IL6 secretion in BALB/c mouse serum at 2 ug, iv after 2 hrs relative to control; format: functional; how it was run: as §2
[19] = Induction of MCP1 secretion in human CD161+ CD3+ NKT cells at 10 ug/ml after 18 hrs relative to basal level; format: functional; how it was run: as §3
dendritic [20] = assay: Activation of TCR in human immature dendritic cells assessed as increase in CD3epsilon phosphorylation; format: cell-based; how it was run: as §1
HeLa [21] = assay: Activation of TCR in human HeLa cells overexpressing CD1d assessed as increase in CD3epsilon phosphorylation; format: cell-based; how it was run: as §1
Mus musculus [22] = assay: Induction of TNFalpha secretion in BALB/c mouse serum at 2 ug, iv after 18 hrs relative to control; format: functional; how it was run: as §2
Mus musculus [23] = assay: Induction of IL12p40 secretion in BALB/c mouse serum at 2 ug, iv after 18 hrs relative to control; format: functional; how it was run: as §2
Mus musculus [24] = assay: Induction of IL12p70 secretion in BALB/c mouse serum at 2 ug, iv after 18 hrs relative to control; format: functional; how it was run: as §2
TC1 = assay: Antitumor activity in TC1 cells xenografted C57BL/6 mouse assessed as suppression of tumor growth at 2 ug, iv; format: functional, cell-based
How it was run: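 C57BL/6 mice (n = 5/group) were inoculated i.v. with TC-1 lung cancer cells. They were then treated i.v. with 2 μg glycolipid per mouse, or 100 μl of 1% DMSO, twice weekly for 4 weeks. Kaplan–Meier survival and body weight were followed, with tumor-free mice as an additional control.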

dendritic [25] = assay: Activation of TCR in human immature dendritic cells assessed as increase in ERK1/2 phosphorylation; format: cell-based; how it was run: as §1
Mus musculus [26] = assay: Induction of KC secretion in BALB/c mouse serum at 2 ug, iv after 2 hrs relative to control; format: functional; how it was run: as §2
[27] = Induction of IL12p40 secretion in human CD161+ CD3+ NKT cells at 10 ug/ml after 18 hrs relative to basal level; format: functional; how it was run: as §3
[28] = Induction of IL4 secretion in human CD161+ CD3+ NKT cells at 10 ug/ml after 18 hrs relative to basal level; format: functional; how it was run: as §3
Mus musculus [29] = assay: Induction of MCP1 secretion in BALB/c mouse serum at 2 ug, iv after 2 hrs relative to control; format: functional; how it was run: as §2
Mus musculus [30] = assay: Induction of RANTES secretion in BALB/c mouse serum at 2 ug, iv after 2 hrs relative to control; format: functional; how it was run: as §2
[31] = Induction of TNFalpha secretion in human CD161+ CD3+ NKT cells at 10 ug/ml after 18 hrs relative to basal level; format: functional; how it was run: as §3
Mus musculus [32] = assay: Induction of IL13 secretion in BALB/c mouse serum at 2 ug, iv after 2 hrs relative to control; format: functional; how it was run: as §2
HeLa [33] = assay: Activation of TCR in human HeLa cells overexpressing CD1d assessed as increase in CREB phosphorylation; format: cell-based; how it was run: as §1
Mus musculus [34] = assay: Induction of IL10 secretion in BALB/c mouse serum at 2 ug, iv after 18 hrs relative to control; format: functional; how it was run: as §2

## CCCCCCCCCCCCCCCCCCCCCCCCCC(=O)N[C@@H](CO[C@H]1O[C@H](CO)[C@H](O)[C@H](O)[C@H]1O)[C@H](O)[C@H](O)CCc1ccccc1
Dendritic [1]
  Activity: 158
Mus musculus [2]
  Activity: 7.9
Mus musculus [3]
  Activity: 122.5
[4]
  Activity: 2.8
[5]
  Activity: 2.3
[6]
  Activity: 1.7
4T1
  Activity: Active
[7]
  Activity: 2.3
[8]
  Activity: 2.8
[9]
  Activity: 4.3
Mus musculus [10]
  Activity: 115
[11]
  Activity: 1.2
Mus musculus [12]
  Activity: 3.4
HeLa [13]
  Activity: 6.6
[14]
  Activity: 3.2
Mus musculus [15]
  Activity: 38.8
[16]
  Activity: 3.6
[17]
  Activity: 6.6
Mus musculus [18]
  Activity: 6.3
[19]
  Activity: 2
Dendritic [20]
  Activity: 17.3
HeLa [21]
  Activity: 7.3
Mus musculus [22]
  Activity: 2.3
Mus musculus [23]
  Activity: 3.5
Mus musculus [24]
  Activity: 6.6
TC1
  Activity: Active
Dendritic [25]
  Activity: 35
Mus musculus [26]
  Activity: 19.2
[27]
  Activity: 1.8
[28]
  Activity: 2.7
Mus musculus [29]
  Activity: 32.9
Mus musculus [30]
  Activity: 2.1
[31]
  Activity: 7.6
Mus musculus [32]
  Activity: 12.6
HeLa [33]
  Activity: 41
Mus musculus [34]
  Activity: 2.2

## CCCCCCCCCCCCCCCCCCCCCCCCCC(=O)N[C@@H](CO[C@H]1O[C@H](CO)[C@H](O)[C@H](O)[C@H]1O)[C@H](O)[C@H](O)CCCCCCCCCCCCCC [RGI-7000]
Dendritic [1]
  Activity: 68
Mus musculus [2]
  Activity: 13.1
Mus musculus [3]
  Activity: 300
[4]
  Activity: 1.8
[5]
  Activity: 1.8
[6]
  Activity: 1.9
4T1
  Activity: Active
[7]
  Activity: 2.6
[8]
  Activity: 2.3
[9]
  Activity: 3.5
Mus musculus [10]
  Activity: 240
[11]
  Activity: 1.2
Mus musculus [12]
  Activity: 7.8
HeLa [13]
  Activity: 6.6
[14]
  Activity: 1.8
Mus musculus [15]
  Activity: 3
[16]
  Activity: 2.9
[17]
  Activity: 3.4
Mus musculus [18]
  Activity: 5.5
[19]
  Activity: 0.9
Dendritic [20]
  Activity: 10.8
HeLa [21]
  Activity: 7.3
Mus musculus [22]
  Activity: 51
Mus musculus [23]
  Activity: 2.8
Mus musculus [24]
  Activity: 3.2
TC1
  Activity: Active
Dendritic [25]
  Activity: 30
Mus musculus [26]
  Activity: 30.5
[27]
  Activity: 1.4
[28]
  Activity: 3.9
Mus musculus [29]
  Activity: 18.7
Mus musculus [30]
  Activity: 2.6
[31]
  Activity: 7.7
Mus musculus [32]
  Activity: 15.1
HeLa [33]
  Activity: 32
Mus musculus [34]
  Activity: 3.6
